In ChEMBL document CHEMBL3792377, “Synthesis and characterization of a series of chiral alkoxymethyl morpholine analogs as dopamine receptor 4 (D4R) antagonists” (Bioorg Med Chem Lett, 2016):

Columns and labels:
D(4) dopamine receptor = target: T1, D(4) dopamine receptor (Homo sapiens, UniProt P21917); assay: Displacement of [3H]-Spiperone from human recombinant dopamine D4 receptor expressed in CHOK1 cells; type: cell-based, CHO-K1
T1 sequence (P21917 whole entry): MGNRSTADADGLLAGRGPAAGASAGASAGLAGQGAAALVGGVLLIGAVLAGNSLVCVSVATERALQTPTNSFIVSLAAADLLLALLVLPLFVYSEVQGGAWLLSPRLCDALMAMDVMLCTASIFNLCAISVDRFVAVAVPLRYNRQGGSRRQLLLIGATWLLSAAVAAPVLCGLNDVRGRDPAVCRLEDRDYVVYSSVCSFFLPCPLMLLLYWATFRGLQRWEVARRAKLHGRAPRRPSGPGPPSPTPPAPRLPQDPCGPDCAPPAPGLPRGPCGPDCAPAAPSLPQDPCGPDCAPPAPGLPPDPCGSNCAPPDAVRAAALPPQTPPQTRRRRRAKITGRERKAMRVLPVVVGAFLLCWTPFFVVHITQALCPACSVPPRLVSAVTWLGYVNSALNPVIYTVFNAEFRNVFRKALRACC
Outline: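 Radioligand binding at human D4 receptor using [3H]-spiperone, run as a contract assay in duplicate. IC50 and Ki were derived from concentration–response data. Single-point values are % inhibition of specific binding at 10 µM test compound.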

D(2) dopamine receptor = D(2) dopamine receptor (Homo sapiens, UniProt P14416); assay: Displacement of [3H]-Spiperone from human recombinant dopamine D2S receptor expressed in CHO cells at 10 uM relative to control; type: cell-based
D(2) dopamine receptor, sequence (P14416 whole entry): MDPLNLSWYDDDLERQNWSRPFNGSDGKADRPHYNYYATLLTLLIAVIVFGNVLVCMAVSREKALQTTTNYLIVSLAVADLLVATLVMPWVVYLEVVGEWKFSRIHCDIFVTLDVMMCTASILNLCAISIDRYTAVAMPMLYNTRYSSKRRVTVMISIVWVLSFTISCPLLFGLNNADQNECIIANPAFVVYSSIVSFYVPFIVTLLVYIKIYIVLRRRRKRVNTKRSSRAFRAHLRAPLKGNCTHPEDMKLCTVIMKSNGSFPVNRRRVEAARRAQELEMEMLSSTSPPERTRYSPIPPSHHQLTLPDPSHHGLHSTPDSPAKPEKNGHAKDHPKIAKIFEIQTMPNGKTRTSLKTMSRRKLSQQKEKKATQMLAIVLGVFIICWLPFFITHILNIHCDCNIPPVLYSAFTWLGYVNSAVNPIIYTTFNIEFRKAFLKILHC
Outline: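 Off-target dopamine receptor radioligand binding (D1, D2L, D2S, D3, D5), run as a contract assay. Test compound at a single concentration of 10 µM, reported as % inhibition of specific binding, measured in duplicate.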

[1] = Fraction unbound in human plasma by equilibrium dialysis method; type: ADME, cell-free
Plasma = assay: Fraction unbound in rat plasma by equilibrium dialysis method; type: ADME, cell-free

Row | IC50 (D(4) dopamine receptor) | Ki (D(4) dopamine receptor) | inhibition (D(2) dopamine receptor) | Fu [1] | Fu (Plasma) | Compound
1 | 150 nM | 43 nM | – | – | – | COc1ccc(CN2CCO[C@H](COc3ccccc3)C2)cc1OC
2 | 45 nM | 12.3 nM | < 50% | – | – | Cc1ccc(CN2CCO[C@H](COc3ccccc3)C2)cc1C
3 | 380 nM | 110 nM | – | – | – | COc1ccc(CN2CCO[C@H](COc3ccc(OC)cc3)C2)cc1
4 | 58 nM | 16.1 nM | – | – | – | CSc1ccc(CN2CCO[C@H](COc3ccccc3)C2)cc1
5 | 130 nM | 36 nM | – | – | – | COc1ccc(CN2CCO[C@H](COc3cccc(C#N)c3)C2)cc1Cl
6 | 460 nM | 130 nM | – | – | – | Fc1cccc(OC[C@@H]2CN(Cc3ccc(Cl)cc3)CCO2)n1
7 | 103 nM | 47 nM | – | – | – | Clc1ccc(CN2CCO[C@H](COc3cccnc3)C2)cc1
8 | 130 nM | 37 nM | – | – | – | c1ccc(OC[C@@H]2CN(Cc3cccc4cc[nH]c34)CCO2)cc1
9 | 130 nM | 37 nM | – | – | – | Clc1ccc2[nH]cc(CN3CCO[C@H](COc4ccccc4)C3)c2c1
10 | 64 nM | 17.8 nM | – | – | – | c1ccc(OC[C@@H]2CN(Cc3ccc4ccccc4c3)CCO2)cc1
11 | 210 nM | 59 nM | – | – | – | COc1ccc(CN2CCO[C@H](COc3cccnc3)C2)cc1
12 | 3830 nM | 1060 nM | – | – | – | Fc1cccc2[nH]cc(CN3CCO[C@H](COc4ccccc4)C3)c12
13 | 92 nM | 26 nM | – | – | – | COc1ccc(CN2CCO[C@H](COc3cccc(F)c3)C2)cc1
14 | 590 nM | 160 nM | – | 0.057 | 0.215 | c1ccc(OC[C@@H]2CN(Cc3cn4ccccc4n3)CCO2)cc1
15 | 100 nM | 28 nM | – | – | – | COc1cc(CN2CCO[C@H](COc3cccc(C#N)c3)C2)ccc1Cl
16 | 180 nM | 51 nM | – | – | – | FC(F)(F)Oc1ccc(CN2CCO[C@H](COc3ccccc3)C2)cc1
17 | 460 nM | 130 nM | – | – | – | COc1ccc2[nH]cc(CN3CCO[C@H](COc4ccccc4)C3)c2c1

Row | IC50 (D(4) dopamine receptor) | Ki (D(4) dopamine receptor) | inhibition (D(2) dopamine receptor) | Fu [1] | Fu (Plasma) | Compound
18 | 530 nM | 150 nM | – | – | – | Fc1ccc(CN2CCO[C@H](COc3ccccc3)C2)cc1F
19 | 97 nM | 27 nM | – | 0.002 | 0.006 | Clc1ccc(CN2CCO[C@H](COc3ccccc3)C2)cc1Cl
20 | 100 nM | 29 nM | – | 0.004 | 0.008 | Clc1ccc(CN2CCO[C@H](COc3cccc(Cl)n3)C2)cc1
21 | 160 nM | 44 nM | – | – | – | COc1ccc(CN2CCO[C@H](COc3ccccc3)C2)cc1
22 | 150 nM | 42 nM | – | – | – | COc1ccc(OC[C@@H]2CN(Cc3ccc(Cl)cc3)CCO2)cc1
23 | 320 nM | 89 nM | – | – | – | Fc1ccc(CN2CCO[C@H](COc3ccccc3)C2)cc1C(F)(F)F
24 | 62 nM | 170 nM | – | – | – | Fc1ccc(CN2CCO[C@H](COc3ccccc3)C2)cc1Cl
25 | 69 nM | 19.1 nM | – | 0.006 | 0.012 | Fc1cc(CN2CCO[C@H](COc3ccccc3)C2)ccc1Cl
26 | 2630 nM | 730 nM | – | – | – | Clc1ccc(CN2CCO[C@H](COc3ccccn3)C2)cc1
27 | 1110 nM | 310 nM | – | – | – | c1ccc(OC[C@@H]2CN(Cc3ccc4ccccc4n3)CCO2)cc1
28 | 130 nM | 35 nM | < 50% | – | – | c1ccc(OC[C@@H]2CN(Cc3ncn4ccccc34)CCO2)cc1
29 | 260 nM | 73 nM | – | – | – | COc1ccc(CN2CCO[C@H](COc3cccc(F)n3)C2)cc1Cl
30 | 58 nM | 16.2 nM | – | 0.002 | 0.007 | Fc1cc(CN2CCO[C@H](COc3ccccc3)C2)ccc1C(F)(F)F
31 | 260 nM | 72 nM | – | – | – | FC1(F)Oc2ccc(CN3CCO[C@H](COc4ccccc4)C3)cc2O1
32 | 42 nM | 11.6 nM | – | – | – | COc1cc(CN2CCO[C@H](COc3ccccc3)C2)ccc1F
33 | 130 nM | 36 nM | – | – | – | COc1cccc(OC[C@@H]2CN(Cc3ccc(Cl)cc3)CCO2)c1
34 | 65 nM | 18.1 nM | < 50% | – | – | c1ccc(OC[C@@H]2CN(Cc3n[nH]c4ccccc34)CCO2)cc1
